Experimental data as given in ChEMBL document CHEMBL1132372, “The opioid mu agonist/delta antagonist DIPP-NH(2)[Psi] produces a potent analgesic effect, no physical dependence, and less tolerance than morphine in rats” (J Med Chem, 1999).
Square brackets hold non-standard residues; d marks the D form. Peptide text beside a SMILES is read from it. NMeDmt = CN[C@@H](Cc1c(C)cc(O)cc1C)C(=O)O; Dmt = Cc1cc(O)cc(C)c1C[C@H](N)C(=O)O; Tic = O=C(O)[C@@H]1Cc2ccccc2CN1

Tests used:
Mu-type opioid receptor = Mu-type opioid receptor (Rattus norvegicus, UniProt P33535); assay: Binding affinity for Opioid receptor mu 1 determined by displacing [3H]DAMGO from rat brain membrane binding sites
Mus musculus [1] = organism: Mus musculus; assay: Compound was evaluated for its antagonist potency against delta agonist […] by MVD assay(mouse vas deferens).; type: functional
Cavia porcellus [2] = organism: Cavia porcellus; assay: Compound was evaluated for antagonist potency against mu receptor. agonist TAPP by GPI (guinea pig ileum) assay.; type: functional
[3] = molecular target: Delta-type opioid receptor (Rattus norvegicus, UniProt P33533); assay: Binding affinity for Opioid receptor delta 1 determined by displacing [3H]-DSLET from rat brain membrane binding sites
[4] = molecular target: Kappa-type opioid receptor (Cavia porcellus, UniProt P41144); assay: Binding affinity for Opioid receptor kappa 1 determined by displacement of [3H]U-69593 from guinea pig brain membranes; parameters: species or system Membrane
Summary of the method: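 Guinea pig brain membranes incubated 2 h at 0 °C with 0.80 nM [3H]U69,593. IC50 taken from log dose-displacement curves; Ki by Cheng-Prusoff using Kd 2.9 nM.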

Mus musculus [5] = organism: Mus musculus; assay: Compound was evaluated for its antagonist potency against delta agonist deltorphin I, by MVD assay(mouse vas deferens).; type: functional
Cavia porcellus [6] = organism: Cavia porcellus; assay: Compound was evaluated for inhibition of electrically evoked contractions of the GPI (guinea pig ileum); type: functional
Summary of the method: (§1)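 Inhibition of electrically evoked contractions of guinea pig ileum. Each preparation also run with a [Leu5]enkephalin standard dose-response curve, and test IC50 values normalised against it.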

Cavia porcellus [7] = organism: Cavia porcellus; assay: Compound was evaluated for inhibition of electrically evoked contractions of the GPI (guinea pig ileum); PA=Partial agonist; type: functional; summary of the method: as §1
Rattus norvegicus = organism: Rattus norvegicus; assay: Analgesic Potency of compound in Comparison with Morphine evaluated by rat tail flick test; type: functional

Sequence of Kappa-type opioid receptor (P41144 whole entry): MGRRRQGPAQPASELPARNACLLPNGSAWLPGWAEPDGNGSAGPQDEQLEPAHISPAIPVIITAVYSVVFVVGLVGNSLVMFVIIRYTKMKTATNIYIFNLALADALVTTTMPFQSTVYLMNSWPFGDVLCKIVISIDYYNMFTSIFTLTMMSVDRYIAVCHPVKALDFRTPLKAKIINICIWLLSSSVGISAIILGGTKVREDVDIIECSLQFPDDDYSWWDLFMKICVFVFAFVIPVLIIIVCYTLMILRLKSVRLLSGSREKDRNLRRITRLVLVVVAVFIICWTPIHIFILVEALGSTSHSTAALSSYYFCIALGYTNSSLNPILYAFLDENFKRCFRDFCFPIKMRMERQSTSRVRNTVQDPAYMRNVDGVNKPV
Sequence of Mu-type opioid receptor (P33535 whole entry): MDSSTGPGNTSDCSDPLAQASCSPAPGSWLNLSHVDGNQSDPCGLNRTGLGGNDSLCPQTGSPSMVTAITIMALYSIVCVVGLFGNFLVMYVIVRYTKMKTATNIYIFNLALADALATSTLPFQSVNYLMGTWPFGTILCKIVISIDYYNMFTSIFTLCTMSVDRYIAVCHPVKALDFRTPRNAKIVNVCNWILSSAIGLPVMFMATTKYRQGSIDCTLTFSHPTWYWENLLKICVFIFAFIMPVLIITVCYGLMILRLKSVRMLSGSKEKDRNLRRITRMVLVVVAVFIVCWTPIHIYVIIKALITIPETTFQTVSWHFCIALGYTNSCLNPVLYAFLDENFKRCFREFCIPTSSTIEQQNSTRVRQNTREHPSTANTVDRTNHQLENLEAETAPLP
Sequence of Delta-type opioid receptor (P33533 whole entry): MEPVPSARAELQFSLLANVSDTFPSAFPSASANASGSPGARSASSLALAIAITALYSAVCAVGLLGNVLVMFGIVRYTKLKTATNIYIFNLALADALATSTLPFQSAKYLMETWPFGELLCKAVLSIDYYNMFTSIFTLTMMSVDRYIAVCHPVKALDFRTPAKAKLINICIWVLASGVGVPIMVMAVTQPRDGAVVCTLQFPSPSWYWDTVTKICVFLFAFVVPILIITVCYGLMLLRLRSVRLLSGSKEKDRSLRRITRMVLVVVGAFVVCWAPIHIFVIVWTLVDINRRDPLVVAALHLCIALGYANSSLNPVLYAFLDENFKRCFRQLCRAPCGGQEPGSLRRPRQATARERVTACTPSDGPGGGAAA

| Structure (SMILES) | Ki (Mu-type opioid receptor) [µM] | Ke (Mus musculus [1]) [nM] | Ke (Cavia porcellus [2]) [nM] | Ki [3] [µM] | Ki [4] [µM] | Ke (Mus musculus [5]) [nM] | IC50 (Cavia porcellus [6]) [µM] | IC50 (Cavia porcellus [7]) | ED50 (Rattus norvegicus) [µg] |
| --- | --- | --- | --- | --- | --- | --- | --- | --- | --- |
| CN[C@@H](Cc1c(C)cc(O)cc1C)C(=O)N1Cc2ccccc2CC1CN[C@@H](Cc1ccccc1)C(=O)N[C@@H](Cc1ccccc1)C(N)=O (stereo partly drawn) | 0.0762 | 22.1 | 64.5 | 0.061 | > 1 | 54.4 |  |  |  |
| Cc1cc(O)cc(C)c1C[C@H](N)C(=O)N1Cc2ccccc2CC1CN[C@@H](Cc1ccccc1)C(=O)N[C@@H](Cc1ccccc1)C(N)=O (stereo partly drawn) |  | 0.537 |  |  | > 1 | 0.486 | 0.00771 |  |  |
| Cc1cc(O)cc(C)c1C[C@H](N)C(=O)N1Cc2ccccc2C[C@H]1C(=O)N[C@@H](Cc1ccccc1)C(=O)N[C@@H](Cc1ccccc1)C(N)=O (H-[Dmt][Tic]FF-NH2) |  |  |  |  | > 1 |  |  |  |  |
| CN[C@@H](Cc1c(C)cc(O)cc1C)C(=O)N1Cc2ccccc2C[C@H]1C(=O)N[C@@H](Cc1ccccc1)C(=O)N[C@@H](Cc1ccccc1)C(N)=O (H-[NMeDmt][Tic]FF-NH2) | 0.00408 | 0.235 |  | 0.000393 | > 1 | 0.233 |  | Partial agonist |  |
| CN1CC[C@]23c4c5ccc(O)c4O[C@H]2[C@@H](O)C=C[C@H]3[C@H]1C5 [MORPHINE] |  |  |  |  |  |  |  |  | 0.11 |
